# Results taken from ChEMBL document CHEMBL3352416, “Discovery of carbohybrid-based 2-aminopyrimidine analogues as a new class of rapid-acting antimalarial agents using image-based cytological profiling assay” (J Med Chem, 2014).
# Activity calls are given as the source filed them. The calls are words filed in the database; no cut-off is given here.
# Columns and labels:
# [1] = system: Plasmodium falciparum; experiment: Antimalarial activity against tightly synchronized Plasmodium falciparum W2 assessed as parasite stage accumulation index at trophozoites stages at 10 uM treated at 30 hrs post-invasion for continuous duration of 36 hrs by automated image mining based cytological profiling assay; assay type: functional
# Outline: (§1)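 Tightly synchronized cultures exposed to 10 µM final from 6 hpi (early ring), 18 hpi (late ring) or 30 hpi (mid-trophozoite) for a continuous 36 h. Erythrocytes stained with WGA-AlexaFluor 488, parasite nuclei with DAPI, functional mitochondria with Mitotracker Red CMXRos. Stages (early rings, late rings, trophozoites, schizonts) classified by nuclear spot number and size. Viable parasitaemia and stage accumulation index obtained by automated image analysis.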
# [2] = system: Plasmodium falciparum; experiment: Antimalarial activity against tightly synchronized Plasmodium falciparum HB3 assessed as parasite stage accumulation index at schizonts stages at 10 uM treated at 18 hrs post-invasion for continuous duration of 36 hrs by automated image mining based cytological profiling assay; assay type: functional; outline: as §1
# [3] = system: Plasmodium falciparum; experiment: Antimalarial activity against tightly synchronized Plasmodium falciparum W2 assessed as parasite stage accumulation index at late ring stages at 10 uM treated at 6 hrs post-invasion for continuous duration of 36 hrs by automated image mining based cytological profiling assay; assay type: functional
# [4] = system: Plasmodium falciparum; experiment: Antimalarial activity against tightly synchronized Plasmodium falciparum K1 assessed as parasite stage accumulation index at schizonts stages at 10 uM treated at 18 hrs post-invasion for continuous duration of 36 hrs by automated image mining based cytological profiling assay; assay type: functional; outline: as §1
# [5] = system: Plasmodium falciparum; experiment: Antimalarial activity against tightly synchronized Plasmodium falciparum HB3 assessed as parasite stage accumulation index at early ring stages at 10 uM treated at 6 hrs post-invasion for continuous duration of 36 hrs by automated image mining based cytological profiling assay; assay type: functional
# [6] = system: Plasmodium falciparum; experiment: Antimalarial activity against tightly synchronized Plasmodium falciparum W2 assessed as parasite stage accumulation index at schizonts stages at 10 uM treated at 18 hrs post-invasion for continuous duration of 36 hrs by automated image mining based cytological profiling assay; assay type: functional
# [7] = system: Plasmodium falciparum; experiment: Antimalarial activity against tightly synchronized Plasmodium falciparum W2 assessed as parasite stage accumulation index at early ring stages at 10 uM treated at 6 hrs post-invasion for continuous duration of 36 hrs by automated image mining based cytological profiling assay; assay type: functional; outline: as §1
# [8] = system: Plasmodium falciparum; experiment: Antimalarial activity against tightly synchronized Plasmodium falciparum W2 assessed as parasite stage accumulation index at schizonts stages at 10 uM treated at 30 hrs post-invasion for continuous duration of 36 hrs by automated image mining based cytological profiling assay; assay type: functional
# [9] = system: Plasmodium falciparum; experiment: Antimalarial activity against tightly synchronized Plasmodium falciparum HB3 assessed as parasite stage accumulation index at late ring stages at 10 uM treated at 18 hrs post-invasion for continuous duration of 36 hrs by automated image mining based cytological profiling assay; assay type: functional; outline: as §1
# [10] = system: Plasmodium falciparum; experiment: Antimalarial activity against tightly synchronized Plasmodium falciparum K1 assessed as parasite stage accumulation index at schizonts stages at 10 uM treated at 30 hrs post-invasion for continuous duration of 36 hrs by automated image mining based cytological profiling assay; assay type: functional; outline: as §1
# [11] = system: Plasmodium falciparum; experiment: Antimalarial activity against tightly synchronized Plasmodium falciparum W2 assessed as parasite stage accumulation index at late ring stages at 10 uM treated at 18 hrs post-invasion for continuous duration of 36 hrs by automated image mining based cytological profiling assay; assay type: functional; outline: as §1
# [12] = system: Plasmodium falciparum; experiment: Antimalarial activity against Plasmodium falciparum W2 assessed as increase in schizonts parasite stage accumulation index at 10 uM treated at 42 hrs post-invasion for 24 hrs by automated image mining based cytological profiling assay; assay type: functional, organism-based
# Outline: (§2)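 Tightly synchronized cultures exposed from the 42 hpi mid-schizont point for 24 h to 10 µM final. Host cells stained with wheat germ agglutinin-AlexaFluor 488, parasite nuclei with DAPI and live-parasite mitochondria with Mitotracker Red CMXRos. Infected and viable parasitaemia and stage proportions quantified by automated image mining. Stage accumulation indices and parasitaemia reduction index derived.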
# [13] = system: Plasmodium falciparum; experiment: Antimalarial activity against tightly synchronized Plasmodium falciparum K1 assessed as parasite stage accumulation index at trophozoites stages at 10 uM treated at 30 hrs post-invasion for continuous duration of 36 hrs by automated image mining based cytological profiling assay; assay type: functional; outline: as §1
# [14] = system: Plasmodium falciparum; experiment: Antimalarial activity against Plasmodium falciparum K1 assessed as reduction in parasite stage accumulation index at 10 uM treated at 42 hrs post-invasion for 24 hrs by automated image mining based cytological profiling assay; assay type: functional, organism-based; outline: as §2
# [15] = system: Plasmodium falciparum; experiment: Antimalarial activity against Plasmodium falciparum K1 assessed as increase in schizonts parasite stage accumulation index at 10 uM treated at 42 hrs post-invasion for 24 hrs by automated image mining based cytological profiling assay; assay type: functional, organism-based; outline: as §2
# [16] = system: Plasmodium falciparum; experiment: Antimalarial activity against tightly synchronized Plasmodium falciparum K1 assessed as parasite stage accumulation index at early ring stages at 10 uM treated at 6 hrs post-invasion for continuous duration of 36 hrs by automated image mining based cytological profiling assay; assay type: functional; outline: as §1
# [17] = system: Plasmodium falciparum; experiment: Antimalarial activity against Plasmodium falciparum HB3 assessed as increase in schizonts parasite stage accumulation index at 10 uM treated at 42 hrs post-invasion for 24 hrs by automated image mining based cytological profiling assay; assay type: functional; outline: as §2
# [18] = system: Plasmodium falciparum; experiment: Antimalarial activity against tightly synchronized Plasmodium falciparum W2 assessed as parasite stage accumulation index at schizonts stages at 10 uM treated at 6 hrs post-invasion for continuous duration of 36 hrs by automated image mining based cytological profiling assay; assay type: functional; outline: as §1
# [19] = system: Plasmodium falciparum; experiment: Antimalarial activity against tightly synchronized Plasmodium falciparum K1 assessed as parasite stage accumulation index at trophozoites stages at 10 uM treated at 6 hrs post-invasion for continuous duration of 36 hrs by automated image mining based cytological profiling assay; assay type: functional
# [20] = system: Plasmodium falciparum; experiment: Antimalarial activity against tightly synchronized Plasmodium falciparum K1 assessed as parasite stage accumulation index at late ring stages at 10 uM treated at 6 hrs post-invasion for continuous duration of 36 hrs by automated image mining based cytological profiling assay; assay type: functional
# [21] = system: Plasmodium falciparum; experiment: Antimalarial activity against tightly synchronized Plasmodium falciparum HB3 assessed as parasite stage accumulation index at late ring stages at 10 uM treated at 6 hrs post-invasion for continuous duration of 36 hrs by automated image mining based cytological profiling assay; assay type: functional; outline: as §1
# [22] = system: Plasmodium falciparum; experiment: Antimalarial activity against tightly synchronized Plasmodium falciparum HB3 assessed as parasite stage accumulation index at trophozoites stages at 10 uM treated at 30 hrs post-invasion for continuous duration of 36 hrs by automated image mining based cytological profiling assay; assay type: functional
# [23] = system: Plasmodium falciparum; experiment: Antimalarial activity against tightly synchronized Plasmodium falciparum HB3 assessed as parasite stage accumulation index at trophozoites stages at 10 uM treated at 6 hrs post-invasion for continuous duration of 36 hrs by automated image mining based cytological profiling assay; assay type: functional; outline: as §1
# [24] = system: Plasmodium falciparum; experiment: Antimalarial activity against Plasmodium falciparum W2 assessed as reduction in parasite stage accumulation index at 10 uM treated at 42 hrs post-invasion for 24 hrs by automated image mining based cytological profiling assay; assay type: functional, organism-based; outline: as §2
# [25] = system: Plasmodium falciparum; experiment: Antimalarial activity against Plasmodium falciparum HB3 assessed as reduction in parasite stage accumulation index at 10 uM treated at 42 hrs post-invasion for 24 hrs by automated image mining based cytological profiling assay; assay type: functional; outline: as §2
# [26] = system: Plasmodium falciparum; experiment: Antimalarial activity against tightly synchronized Plasmodium falciparum HB3 assessed as parasite stage accumulation index at schizonts stages at 10 uM treated at 6 hrs post-invasion for continuous duration of 36 hrs by automated image mining based cytological profiling assay; assay type: functional; outline: as §1
# [27] = system: Plasmodium falciparum; experiment: Antimalarial activity against tightly synchronized Plasmodium falciparum HB3 assessed as parasite stage accumulation index at schizonts stages at 10 uM treated at 30 hrs post-invasion for continuous duration of 36 hrs by automated image mining based cytological profiling assay; assay type: functional
# [28] = system: Plasmodium falciparum; experiment: Antimalarial activity against tightly synchronized Plasmodium falciparum K1 assessed as parasite stage accumulation index at trophozoites stages at 10 uM treated at 18 hrs post-invasion for continuous duration of 36 hrs by automated image mining based cytological profiling assay; assay type: functional; outline: as §1
# [29] = system: Plasmodium falciparum; experiment: Antimalarial activity against tightly synchronized Plasmodium falciparum K1 assessed as parasite stage accumulation index at late ring stages at 10 uM treated at 18 hrs post-invasion for continuous duration of 36 hrs by automated image mining based cytological profiling assay; assay type: functional; outline: as §1
# [30] = system: Plasmodium falciparum; experiment: Antimalarial activity against tightly synchronized Plasmodium falciparum HB3 assessed as parasite stage accumulation index at trophozoites stages at 10 uM treated at 18 hrs post-invasion for continuous duration of 36 hrs by automated image mining based cytological profiling assay; assay type: functional; outline: as §1
# [31] = system: Plasmodium falciparum; experiment: Antimalarial activity against tightly synchronized Plasmodium falciparum W2 assessed as parasite stage accumulation index at trophozoites stages at 10 uM treated at 6 hrs post-invasion for continuous duration of 36 hrs by automated image mining based cytological profiling assay; assay type: functional
# [32] = system: Plasmodium falciparum; experiment: Antimalarial activity against tightly synchronized Plasmodium falciparum W2 assessed as parasite stage accumulation index at trophozoites stages at 10 uM treated at 18 hrs post-invasion for continuous duration of 36 hrs by automated image mining based cytological profiling assay; assay type: functional
# [33] = system: Plasmodium falciparum; experiment: Antimalarial activity against tightly synchronized Plasmodium falciparum K1 assessed as parasite stage accumulation index at schizonts stages at 10 uM treated at 6 hrs post-invasion for continuous duration of 36 hrs by automated image mining based cytological profiling assay; assay type: functional; outline: as §1
smiles,measurement,setting,value
CC(C)C[C@H](NC(=O)[C@H]1O[C@@H]1C(=O)O)C(=O)NCCCCN=C(N)N [E-64],Activity,[1],1.44
same,Activity,[2],2.05
same,Activity,[3],0.91
same,Activity,[4],2.11
same,Activity,[5],3.15
same,Activity,[6],2.1
same,Activity,[7],1.78
same,Activity,[8],3
same,Activity,[9],0.8
same,Activity,[10],2.07
same,Activity,[11],0.76
same,inhibition,[12],Active
same,Activity,[13],0.5
same,inhibition,[14],Active
same,inhibition,[15],Active
same,Activity,[16],1.69
same,inhibition,[17],Active
same,Activity,[18],1.2
same,Activity,[19],1.25
same,Activity,[20],0.67
same,Activity,[21],1.15
same,Activity,[22],1.06
same,Activity,[23],1.32
same,inhibition,[24],Active
same,inhibition,[25],Active
same,Activity,[26],0.45
same,Activity,[27],3.85
same,Activity,[28],1.45
same,Activity,[29],0.39
same,Activity,[30],1.33
same,Activity,[31],1.4
same,Activity,[32],1.22
same,Activity,[33],0.55
